According to ChEMBL document CHEMBL1124683, “Synthesis and in vitro activity of 1 beta-methyl C-2 quaternary heterocyclic alkylthio carbapenems” (J Med Chem, 1989):
≈ marks a conversion by molar mass, not a printed value.

How the values were obtained:
Escherichia coli = assay: Compound was tested in vitro for antibacterial activity against Escherichia coli A-15119; type: functional
How it was run: (§1)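 MIC by serial 2-fold dilution in Mueller-Hinton agar, or in broth. Agar surface or broth was inoculated with an appropriately diluted 18–24-h broth culture. Incubation was 37 °C for 17 h. The MIC was the lowest concentration that inhibited visible growth.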

Sus scrofa = species: Sus scrofa; assay: Compound was evaluated for the rate of hydrolysis by renal dipeptidase relative to hog renal dipeptidase; type: ADME; conditions: pig; in the assay text read “relative to imipenem” for “relative to hog renal dipeptidase”
How it was run: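 Purified hog renal dipeptidase. Substrate was 0.10 mM carbapenem in 50 mM MOPS, pH 7.1, freshly prepared. λmax and ε came from the UV difference spectrum before and after β-lactam cleavage by hydroxylamine at 25 °C. Spontaneous absorbance change was followed at 25 °C, then enzyme was added to give ≥10^-4 AU/s. The corrected rate was converted to nmol min^-1 (mL enzyme)^-1 and expressed relative to imipenem.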

Pseudomonas aeruginosa = assay: Compound was tested in vitro for antibacterial activity against Pseudomonas aeruginosa; type: functional; how it was run: as §1
Staphylococcus aureus [1] = assay: (§2) Compound was tested in vitro for antibacterial activity against Staphylococcus aureus, pen-res A-9606; type: functional; how it was run: as §1
Serratia marcescens = assay: Compound was tested in vitro for antibacterial activity against Serratia marcescens A-20019; type: functional; how it was run: as §1
Proteus vulgaris = assay: Compound was tested in vitro for antibacterial activity against Proteus vulgaris A-21559; type: functional; how it was run: as §1
Enterobacter cloacae = assay: Compound was tested in vitro for antibacterial activity against Enterobacter cloacae A-9695; type: functional; how it was run: as §1
Staphylococcus aureus [2] = assay: as §2; type: functional, staphylococcus aure; how it was run: as §1

| MIC (Escherichia coli) [µg/mL] | Relative rate (Sus scrofa) | MIC (Pseudomonas aeruginosa) [µg/mL] | MIC (Staphylococcus aureus [1]) [µg/mL] | MIC (Serratia marcescens) [µg/mL] | MIC (Proteus vulgaris) [µg/mL] | MIC (Enterobacter cloacae) [µg/mL] | MIC (Staphylococcus aureus [2]) [µg/mL] | SMILES |
| --- | --- | --- | --- | --- | --- | --- | --- | --- |
| 0.03 (≈ 0.0897 µM) | 0.84 | 0.5 (≈ 1.5 µM) | 0.016 (≈ 0.0478 µM) | 0.13 (≈ 0.389 µM) | 0.03 (≈ 0.0897 µM) |  |  | CC(O)[C@H]1C(=O)N2C(C(=O)[O-])=C(SCc3cc[n+](C)cc3)CC12 (some centres not stated) |
| 0.016 (≈ 0.0459 µM) | 0.02 | 0.5 (≈ 1.44 µM) | 0.016 (≈ 0.0459 µM) | 0.03 (≈ 0.0861 µM) | 0.03 (≈ 0.0861 µM) | 0.06 (≈ 0.172 µM) |  | CC(O)[C@H]1C(=O)N2C(C(=O)[O-])=C(SCc3cc[n+](C)cc3)[C@H](C)C12 (some centres not stated) |
| 0.008 (≈ 0.023 µM) | 0.4 | 0.5 (≈ 1.44 µM) | 0.016 (≈ 0.0459 µM) | 0.03 (≈ 0.0861 µM) | 0.03 (≈ 0.0861 µM) | 0.016 (≈ 0.0459 µM) |  | Cc1c(CSC2=C(C(=O)[O-])N3C(=O)[C@H](C(C)O)C3C2)ccc[n+]1C (some centres not stated) |
| 0.008 (≈ 0.0237 µM) | 0.2 | 2 (≈ 5.93 µM) |  | 0.016 (≈ 0.0474 µM) | 0.008 (≈ 0.0237 µM) | 0.03 (≈ 0.0889 µM) | 0.004 (≈ 0.0119 µM) | CC(O)[C@H]1C(=O)N2C(C(=O)[O-])=C(SCc3n(C)cc[n+]3C)CC12 (some centres not stated) |

More lines, now with the values behind:

| SMILES | MIC (Escherichia coli) [µg/mL] | Relative rate (Sus scrofa) | MIC (Pseudomonas aeruginosa) [µg/mL] | MIC (Staphylococcus aureus [1]) [µg/mL] | MIC (Serratia marcescens) [µg/mL] | MIC (Proteus vulgaris) [µg/mL] | MIC (Enterobacter cloacae) [µg/mL] | MIC (Staphylococcus aureus [2]) [µg/mL] |
| --- | --- | --- | --- | --- | --- | --- | --- | --- |
| CC(O)[C@H]1C(=O)N2C(C(=O)O)=C(SCc3ccncc3)CC12 (some centres not stated) | 0.03 (≈ 0.0936 µM) | 3.84 | 32 (≈ 99.9 µM) | 0.03 (≈ 0.0936 µM) | 0.13 (≈ 0.406 µM) | 0.03 (≈ 0.0936 µM) | 0.5 (≈ 1.56 µM) |  |
| CC(O)[C@H]1C(=O)N2C(C(=O)O)=C(SCc3nccn3C)[C@H](C)C12 (some centres not stated) | 0.008 (≈ 0.0237 µM) | 0.94 | 16 (≈ 47.4 µM) | 0.016 (≈ 0.0474 µM) | 0.016 (≈ 0.0474 µM) | 0.016 (≈ 0.0474 µM) | 0.016 (≈ 0.0474 µM) |  |
| CC(O)[C@H]1C(=O)N2C(C(=O)[O-])=C(SCc3n(C)cc[n+]3C)[C@H](C)C12 (some centres not stated) | 0.004 (≈ 0.0114 µM) | 0.003 | 1 (≈ 2.85 µM) | 0.008 (≈ 0.0228 µM) | 0.03 (≈ 0.0854 µM) | 0.016 (≈ 0.0455 µM) | 0.06 (≈ 0.171 µM) |  |
| Cc1c(CSC2=C(C(=O)[O-])N3C(=O)[C@H](C(C)O)C3[C@H]2C)ccc[n+]1C (some centres not stated) | 0.004 (≈ 0.011 µM) | 0.01 | 2 (≈ 5.52 µM) | 0.016 (≈ 0.0441 µM) | 0.16 (≈ 0.441 µM) | 0.03 (≈ 0.0828 µM) | 0.016 (≈ 0.0441 µM) |  |
| C[C@@H](O)[C@H]1C(=O)N2C(C(=O)O)=C(SCCN=CN)C[C@H]12 [IMIPENEM ANHYDROUS] | 0.016 (≈ 0.0534 µM) | 1 | 0.25 (≈ 0.835 µM) | 0.008 (≈ 0.0267 µM) | 0.03 (≈ 0.1 µM) | 0.03 (≈ 0.1 µM) | 0.06 (≈ 0.2 µM) |  |
